Measured values from ChEMBL document CHEMBL2407057, “Structural variations on antitumour agents derived from bisacylimidoselenocarbamate. A proposal for structure-activity relationships based on the analysis of conformational behaviour” (Eur J Med Chem, 2013).

How the values were obtained:
[1] = Prodrug activation assessed as induction of NaBH4-induced […] release at 60 mM after 16 hrs by head space gas chromatography mass spectrometry analysis; details: 60000 µM
How it was run: (§1)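 Compounds dissolved at 60 mM in 5% DMSO/H2O and held at room temperature in sealed vials. Headspace sampled at 8, 16 and 24 h for HS-GC–MS on an HP-5MS column with helium carrier at 1 mL/min, 50:1 split, and EI at 70 eV. SCAN mode was used to set SIM for MeSeH (tR 1.5 min) and DiMeDiSe (tR 2.9 min). Read-out was peak area.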

[2] = Prodrug activation assessed as induction of NaBH4-induced MeSeH release at 60 mM after 8 hrs by head space gas chromatography mass spectrometry analysis; details: 60000 µM; how it was run: as §1
[3] = Prodrug activation assessed as induction of NaBH4-induced DiMeDiSe release at 60 mM after 8 hrs by head space gas chromatography mass spectrometry analysis; details: 60000 µM; how it was run: as §1
[4] = Prodrug activation assessed as induction of NaBH4-induced […] release at 60 mM after 24 hrs by head space gas chromatography mass spectrometry analysis; details: 60000 µM; how it was run: as §1
HT-29 = assay: Cytotoxicity against human HT-29 cells after 72 hrs by MTT assay; assay type: functional; details: HT-29, 72 h; for GI50: read-out: pGI50 (converted)
MCF7 = assay: Cytotoxicity against human MCF7 cells after 72 hrs by MTT assay; assay type: functional; details: MCF7, 72 h; for GI50: read-out: pGI50 (converted)

Compound | Drug metabolism [1] | Drug metabolism [2] | Drug metabolism [3] | Drug metabolism [4] | TGI (HT-29) [µM] | GI50 (HT-29) [µM] | GI50 (MCF7) [µM] | CC50 (MCF7; read-out: LC50 (the source's name)) [µM]
C[Se]/C(=N\C(=O)c1ccco1)NC(=O)c1ccco1 | Active | Active | Active | Active | – | – | – | –
C[Se]/C(=N\C(=O)c1cccs1)NC(=O)c1cccs1 | Active | Not Active | Active | Active | – | – | – | –
C[Se]/C(=N\C(=O)c1sccc1Cl)NC(=O)c1sccc1Cl | – | Active | Active | – | 38.8 | – | – | –
C[Se]/C(=N\C(=O)c1csc([N+](=O)[O-])c1)NC(=O)c1csc([N+](=O)[O-])c1 | – | Active | Not Active | – | – | – | – | –
C[Se]/C(=N\C(=O)c1ccno1)NC(=O)c1ccno1 | – | Not Active | Active | – | – | – | – | –
C[Se]/C(=N\C(=O)c1cc2ccccc2s1)NC(=O)c1cc2ccccc2s1 | – | Not Active | Not Active | – | 40.1 | 5.62 | 5.07 | –
C[Se]/C(=N\C(=O)c1ccc2c(c1)OCO2)NC(=O)c1ccc2c(c1)OCO2 | – | Not Active | Not Active | – | – | 0.53 | 0.99 | –
C[Se]/C(=N\C(=O)c1cnc2ccccc2c1)NC(=O)c1cnc2ccccc2c1 | Active | Not Active | Not Active | Active | – | 0.2 | 0.66 | –
C[Se]/C(=N\C(=O)c1cc(-c2ccccc2)nc2ccccc12)NC(=O)c1cc(-c2ccccc2)nc2ccccc12 | – | Not Active | Not Active | – | 32.6 | 0.46 | 0.49 | –
C[Se]/C(=N\C(=O)c1c2ccccc2nc2ccccc12)NC(=O)c1c2ccccc2nc2ccccc12 | Active | Not Active | Not Active | Active | 64 | 7.63 | 73.9 | –
CC[C@@]1(O)C(=O)OCc2c1cc1n(c2=O)Cc2cc3ccccc3nc2-1 [CAMPTOTHECIN] | – | – | – | – | 0.79 | – | – | –
COc1cccc2c1C(=O)c1c(O)c3c(c(O)c1C2=O)C[C@@](O)(C(=O)CO)C[C@@H]3O[C@H]1C[C@H](N)[C@H](O)[C@H](C)O1 [DOXORUBICIN] | – | – | – | – | 6.31 | – | – | –
CN(Cc1cnc2nc(N)nc(N)c2n1)c1ccc(C(=O)N[C@@H](CCC(=O)O)C(=O)O)cc1 [METHOTREXATE] | – | – | – | – | – | – | – | > 100
CC(=O)O[C@H]1C(=O)[C@@]2(C)[C@H]([C@H](OC(=O)c3ccccc3)[C@]3(O)C[C@H](OC(=O)[C@H](O)[C@@H](NC(=O)c4ccccc4)c4ccccc4)C(C)=C1C3(C)C)[C@]1(OC(C)=O)CO[C@@H]1C[C@@H]2O [PACLITAXEL] | – | – | – | – | 0.2 | – | – | –
